From publication PMC5522751 (Bioorganic & medicinal chemistry, 2017)

Legend:
[1] = biological target: human 20S proteasome chymotrypsin-like (ChT-L, β5) site (Homo sapiens, UniProt P20618+P28074); assay: Fluorogenic assay for 20S human proteasome inhibition, chymotrypsin-like site; assay type: biochemical; details: compared to the diastereomeric β-lactone 21
[2] = biological target: human 20S proteasome caspase-like (C-L, β1) site (Homo sapiens, UniProt P28072+Q99436); assay: Fluorogenic assay for 20S human proteasome inhibition, caspase-like site; assay type: biochemical
[3] = biological target: human 20S proteasome trypsin-like (T-L, β2) site (Homo sapiens, UniProt P49720+Q99436); assay: Fluorogenic assay for 20S human proteasome inhibition, trypsin-like site; assay type: biochemical
[4] = biological target: human FAS-TE (Homo sapiens, UniProt P49327); assay: Fluorogenic assay for human FAS-TE inhibition; assay type: biochemical; details: for reduction (drop) of FAS-TE activity: compared to 21
[5] = biological target: FAS (Homo sapiens, UniProt P49327); assay: Activity-based in situ competitive labelling against ABPP probe 28, FAS band; assay type: cell-based; details: MCF-7 cells, 30 min preincubation with inhibitor, then 10 µM probe 28 for 30 min
Procedure, shortened: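 Cells at 80–90% confluency were washed and given serum-free medium with test compound (10–100 µM; 1, 2.5, 5, 10-fold excess over probe) or DMSO, 30 min at 37 °C, 5% CO2. Alkyne probe was added (10 µM final) for 30 min. Soluble lysate (1% NP-40/1% deoxycholate, ~1.0 mg/mL) was clicked to TAMRA-N3 (100 µM; 1 mM CuSO4, 1 mM TCEP, 100 µM TBTA) for 1–1.5 h, RT, dark. Read-out: 10% SDS-PAGE, in-gel fluorescence.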

[6] = biological target: ChT-L (proteasome beta-5, PSB-5) (Homo sapiens, UniProt P20618+P28074); assay: Activity-based in situ competitive labelling against ABPP probe 28, ChT-L; assay type: cell-based; details: MCF-7 cells, 30 min preincubation with inhibitor, then 10 µM probe 28 for 30 min

Sequence of human FAS-TE (P49327 2207-2511 limits assumed): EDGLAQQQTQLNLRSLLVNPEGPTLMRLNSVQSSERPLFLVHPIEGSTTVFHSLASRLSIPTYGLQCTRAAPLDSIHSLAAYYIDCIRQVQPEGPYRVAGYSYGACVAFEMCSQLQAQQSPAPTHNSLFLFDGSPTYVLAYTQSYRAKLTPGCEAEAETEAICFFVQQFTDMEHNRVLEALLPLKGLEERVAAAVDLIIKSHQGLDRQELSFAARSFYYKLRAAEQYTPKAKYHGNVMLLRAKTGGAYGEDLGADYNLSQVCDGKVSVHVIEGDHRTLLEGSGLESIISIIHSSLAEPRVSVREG
Sequence of FAS (P49327 whole entry): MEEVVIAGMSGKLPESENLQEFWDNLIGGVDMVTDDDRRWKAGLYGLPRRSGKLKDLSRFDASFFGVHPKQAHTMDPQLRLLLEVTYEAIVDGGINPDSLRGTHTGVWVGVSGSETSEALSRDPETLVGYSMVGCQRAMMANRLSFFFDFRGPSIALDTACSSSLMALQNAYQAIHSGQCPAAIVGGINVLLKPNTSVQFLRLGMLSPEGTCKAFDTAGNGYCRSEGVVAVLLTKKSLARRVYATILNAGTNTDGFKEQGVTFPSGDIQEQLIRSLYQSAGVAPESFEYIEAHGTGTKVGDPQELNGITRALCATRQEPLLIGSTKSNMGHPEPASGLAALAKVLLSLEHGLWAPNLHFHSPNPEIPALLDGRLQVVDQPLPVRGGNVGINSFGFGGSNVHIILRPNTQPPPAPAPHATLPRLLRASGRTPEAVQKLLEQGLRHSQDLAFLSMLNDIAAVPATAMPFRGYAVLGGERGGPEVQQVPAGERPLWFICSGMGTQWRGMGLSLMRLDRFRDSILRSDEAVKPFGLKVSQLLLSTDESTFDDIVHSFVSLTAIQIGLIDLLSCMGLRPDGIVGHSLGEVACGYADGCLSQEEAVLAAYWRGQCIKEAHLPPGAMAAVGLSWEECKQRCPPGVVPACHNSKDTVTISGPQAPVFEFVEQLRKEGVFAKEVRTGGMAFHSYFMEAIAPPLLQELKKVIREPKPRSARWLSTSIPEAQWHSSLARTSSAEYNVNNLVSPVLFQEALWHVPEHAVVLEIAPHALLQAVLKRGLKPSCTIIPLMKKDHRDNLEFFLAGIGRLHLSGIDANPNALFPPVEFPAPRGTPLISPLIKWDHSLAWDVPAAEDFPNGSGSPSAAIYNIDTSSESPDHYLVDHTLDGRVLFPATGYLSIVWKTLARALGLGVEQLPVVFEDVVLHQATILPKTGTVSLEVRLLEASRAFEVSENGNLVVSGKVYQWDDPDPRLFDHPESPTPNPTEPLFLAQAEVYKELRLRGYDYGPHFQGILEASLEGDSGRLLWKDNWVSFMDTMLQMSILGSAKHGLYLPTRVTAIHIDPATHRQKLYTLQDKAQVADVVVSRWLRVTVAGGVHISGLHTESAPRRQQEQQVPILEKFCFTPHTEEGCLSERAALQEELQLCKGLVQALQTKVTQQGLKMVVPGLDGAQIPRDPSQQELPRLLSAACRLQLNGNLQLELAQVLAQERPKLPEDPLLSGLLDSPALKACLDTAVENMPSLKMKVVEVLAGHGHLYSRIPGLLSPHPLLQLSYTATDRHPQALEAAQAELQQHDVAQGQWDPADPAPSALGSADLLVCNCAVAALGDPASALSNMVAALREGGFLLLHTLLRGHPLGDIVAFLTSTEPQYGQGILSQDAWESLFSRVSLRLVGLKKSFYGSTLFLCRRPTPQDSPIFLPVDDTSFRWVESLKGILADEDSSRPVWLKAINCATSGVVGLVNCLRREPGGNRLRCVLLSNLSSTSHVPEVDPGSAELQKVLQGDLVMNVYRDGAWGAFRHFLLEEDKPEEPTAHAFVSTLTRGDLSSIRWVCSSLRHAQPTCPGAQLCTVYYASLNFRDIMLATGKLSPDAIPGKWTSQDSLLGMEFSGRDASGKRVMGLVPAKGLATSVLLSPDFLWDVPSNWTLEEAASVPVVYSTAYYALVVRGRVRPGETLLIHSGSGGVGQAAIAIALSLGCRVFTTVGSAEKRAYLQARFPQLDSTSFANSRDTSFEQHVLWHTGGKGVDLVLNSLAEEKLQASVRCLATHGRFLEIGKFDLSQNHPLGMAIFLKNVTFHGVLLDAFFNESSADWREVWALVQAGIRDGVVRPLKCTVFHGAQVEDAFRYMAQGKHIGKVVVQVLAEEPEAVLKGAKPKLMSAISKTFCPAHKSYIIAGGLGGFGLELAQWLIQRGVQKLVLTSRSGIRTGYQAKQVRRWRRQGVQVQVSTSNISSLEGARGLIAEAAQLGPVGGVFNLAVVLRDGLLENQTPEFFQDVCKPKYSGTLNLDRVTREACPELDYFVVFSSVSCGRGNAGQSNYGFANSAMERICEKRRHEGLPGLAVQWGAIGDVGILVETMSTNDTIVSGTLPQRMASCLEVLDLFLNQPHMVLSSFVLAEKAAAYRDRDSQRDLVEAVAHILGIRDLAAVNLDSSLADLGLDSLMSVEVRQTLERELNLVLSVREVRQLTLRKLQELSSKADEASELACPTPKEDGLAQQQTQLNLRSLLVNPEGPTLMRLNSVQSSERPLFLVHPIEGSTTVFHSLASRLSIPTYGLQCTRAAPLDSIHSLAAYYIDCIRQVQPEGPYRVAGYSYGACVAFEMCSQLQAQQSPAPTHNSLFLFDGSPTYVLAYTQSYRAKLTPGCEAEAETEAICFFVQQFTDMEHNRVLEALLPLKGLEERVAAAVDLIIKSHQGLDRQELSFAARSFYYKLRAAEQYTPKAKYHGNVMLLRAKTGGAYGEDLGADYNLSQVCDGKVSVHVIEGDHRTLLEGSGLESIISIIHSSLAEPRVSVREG

Compound | IC50 [2] | IC50 [3] | also measured
CCCCCC[C@H]1C(=O)O[C@@H]1C(=O)NCCCC[C@H](NC(=O)OCc1ccccc1)C(=O)N[C@@H](C)C(=O)OCc1ccccc1 [compound 23] | > 100 µM | > 100 µM | reduction of proteasome ChT-L activity [1]: ~ 8 fold; reduction (drop) of FAS-TE activity [4]: ~ 8 fold
CCCCCC[C@@H]1C(=O)O[C@H]1C(=O)NCCCC[C@H](NC(=O)OCc1ccccc1)C(=O)N[C@@H](C)C(=O)OCc1ccccc1 [compound 21] | > 100 µM | > 100 µM | potency against FAS-TE compared to orlistat ([4]; ratio of IC50 values, more potent than orlistat): 3 X; excess of inhibitor over probe 28 that resulted in FAS signal reduction [5]: 10 fold; excess of inhibitor over probe 28 that resulted in ChT-L signal reduction [6]: 2.5 fold
CCCCCC[C@@]1(C)C(=O)O[C@H]1C(=O)NCCCC[C@H](NC(=O)[C@H](C)NC(=O)OCc1ccccc1)C(=O)OCc1ccccc1 [compound 27] |  | > 100 µM | 
CCCCCC[C@H]1C(=O)O[C@@H]1C(=O)NCCCC[C@H](NC(=O)CNC(=O)OCc1ccccc1)C(=O)OCc1ccccc1 [compound 24] |  | > 100 µM | 
CCCCCC[C@]1(C)C(=O)O[C@H]1C(=O)NCCCC[C@H](NC(=O)[C@H](C)NC(=O)OCc1ccccc1)C(=O)OCc1ccccc1 [compound 25] |  | > 100 µM | excess of inhibitor over probe 28 that resulted in FAS signal reduction [5]: not able to compete effectively; excess of inhibitor over probe 28 that resulted in ChT-L signal reduction [6]: not able to compete effectively
CCCCCC[C@@H]1C(=O)O[C@H]1C(=O)NCCCC[C@H](NC(=O)[C@H](C)NC(=O)OCc1ccccc1)C(=O)OCc1ccccc1 [compound 17] |  | > 100 µM | 
CCCCCCCCCCC[C@@H](C[C@@H]1OC(=O)[C@H]1CCCCCC)OC(=O)[C@H](CC(C)C)NC=O [orlistat, Tetrahydrolipstatin, reference compound] | > 100 µM | > 100 µM | 
CCCCCC[C@@H]1C(=O)O[C@H]1C(=O)NCCCC[C@H](NC(=O)CNC(=O)OCc1ccccc1)C(=O)OCc1ccccc1 [compound 18] |  | > 100 µM | drop in potency against FAS-TE ([4]; relative to derivative 17): ~ 3 fold
CCCCCC[C@@H]1C(=O)O[C@H]1C(=O)NCCCC[C@@H]1NC(=O)N([C@@H](C)C(=O)OCc2ccccc2)C1=O [compound 22] | 7.93 ± 0.21 µM | > 100 µM | 
C#Cc1ccc(COC(=O)[C@H](C)NC(=O)[C@H](CCCCNC(=O)[C@@H]2OC(=O)[C@H]2CCCCCC)NC(=O)OCc2ccccc2)cc1 [compound 28] | > 100 µM | > 100 µM | reduction (drop) of FAS-TE activity [4]: ~ 2.5 fold
CCCCCC[C@@H]1C(=O)O[C@H]1C(=O)NCCCC[C@H](NC(=O)[C@H](C)NC(=O)c1ccc(Br)cc1)C(=O)OCc1ccccc1 [compound 20] |  | > 100 µM | 
CCCCCC[C@@]1(C)C(=O)O[C@@H]1C(=O)NCCCC[C@H](NC(=O)[C@H](C)NC(=O)OCc1ccccc1)C(=O)OCc1ccccc1 [compound 26] |  | > 100 µM | 
